Laboratory results reported in ChEMBL document CHEMBL4689842, “EUbOPEN Chemogenomics Library wave 1” (2021).
Several values for one entry are separate records, joined by “and”; a condition that tells them apart may be missing. Identical values can stand only once.

Tested on: U2OS
Assay: Multiplex assay against U2OS
Format: toxicity, cell-based
Settings: human
How it was run: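 On a CQ1 microscope at 37°C and 5% CO2, live cells were imaged after compound addition. They had been stained at seeding with Hoechst33342, BioTracker Green Microtubule Cytoskeleton Dye, MitoTracker Red and Annexin V Alexa Fluor 680. CellPathfinder machine-learning gating assigned cells to Hoechst high-intensity objects or normal cells, normal cells to healthy, pyknosed or fragmented nuclei, and pyknosed cells to mitotic or apoptotic. Tubulin, mitochondrial-mass and membrane-permeability phenotypes are per cents of healthy-nucleus cells.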

[1] = 12 h, 1 µM, compound concentration 1 uM, replicate 1
[2] = 12 h, 1 µM, compound concentration 1 uM, replicate 2
[3] = 12 h, 10 µM, compound concentration 10 uM, replicate 1
[4] = 12 h, 10 µM, compound concentration 10 uM, replicate 2
[5] = 24 h, 1 µM, compound concentration 1 uM, replicate 1
[6] = 24 h, 1 µM, compound concentration 1 uM, replicate 2
[7] = 24 h, 10 µM, compound concentration 10 uM, replicate 1
[8] = 24 h, 10 µM, compound concentration 10 uM, replicate 2
[9] = 48 h, 1 µM, compound concentration 1 uM, replicate 1
[10] = 48 h, 1 µM, compound concentration 1 uM, replicate 2
[11] = 48 h, 10 µM, compound concentration 10 uM, replicate 1
[12] = 48 h, 10 µM, compound concentration 10 uM, replicate 2

CN1C2CCC1CC(OC(c1ccc(F)cc1)c1ccc(F)cc1)C2.Cl (stereo not drawn)
Population Apoptotic (%) [1]: 45% | Population Fragmented Nuclei (%) [1]: 8% | Population Healthy Nuclei (%) [1]: 80% | Population Hoechst High Intensity Objects (%) [1]: 4% | Population Membrane Permeable-Phenotype (%) [1]: 2% | Population Mitochondria Different-Phenotype (%) [1]: 11% | Population Mitotic Cells (%) [1]: 54% | Population Normal (%) [1]: 95% | Population Pyknosed Nuclei (%) [1]: 10% | Total Cell Count [1]: 223 | Population Apoptotic (%) [2]: 100% | Population Fragmented Nuclei (%) [2]: 5% | Population Healthy Nuclei (%) [2]: 92% | Population Hoechst High Intensity Objects (%) [2]: 2% | Population Membrane Permeable-Phenotype (%) [2]: 3% | Population Mitochondria Different-Phenotype (%) [2]: 4% | Population Mitotic Cells (%) [2]: 0% | Population Normal (%) [2]: 97% | Population Pyknosed Nuclei (%) [2]: 1% | Population Tubulin-Different-Phenotype (%) [2]: 8% | Total Cell Count [2]: 69 | Population Apoptotic (%) [3]: 56% | Population Fragmented Nuclei (%) [3]: 15% | Population Healthy Nuclei (%) [3]: 68% | Population Hoechst High Intensity Objects (%) [3]: 4% | Population Membrane Permeable-Phenotype (%) [3]: 4% | Population Mitochondria Different-Phenotype (%) [3]: 81% | Population Mitotic Cells (%) [3]: 43% | Population Normal (%) [3]: 95% | Population Pyknosed Nuclei (%) [3]: 15% | Population Tubulin-Different-Phenotype (%) [3]: 54% | Total Cell Count [3]: 151 | Population Apoptotic (%) [4]: 80% | Population Fragmented Nuclei (%) [4]: 8% | Population Healthy Nuclei (%) [4]: 78% | Population Hoechst High Intensity Objects (%) [4]: 6% | Population Membrane Permeable-Phenotype (%) [4]: 10% | Population Mitochondria Different-Phenotype (%) [4]: 89% | Population Mitotic Cells (%) [4]: 20% | Population Normal (%) [4]: 93% | Population Pyknosed Nuclei (%) [4]: 13% | Population Tubulin-Different-Phenotype (%) [4]: 49% | Total Cell Count [4]: 78 | Population Apoptotic (%) [5]: 50% | Population Fragmented Nuclei (%) [5]: 7% | Population Healthy Nuclei (%) [5]: 84% | Population Hoechst High Intensity Objects (%) [5]: 3% | Population Membrane Permeable-Phenotype (%) [5]: 1% | Population Mitochondria Different-Phenotype (%) [5]: 6% | Population Mitotic Cells (%) [5]: 50% | Population Normal (%) [5]: 96% | Population Pyknosed Nuclei (%) [5]: 7% | Population Tubulin-Different-Phenotype (%) [5]: 3% | Total Cell Count [5]: 305 | Population Apoptotic (%) [6]: 20% | Population Fragmented Nuclei (%) [6]: 3% | Population Healthy Nuclei (%) [6]: 90% | Population Hoechst High Intensity Objects (%) [6]: 2% | Population Membrane Permeable-Phenotype (%) [6]: 4% | Population Mitochondria Different-Phenotype (%) [6]: 4% | Population Mitotic Cells (%) [6]: 80% | Population Normal (%) [6]: 97% | Population Pyknosed Nuclei (%) [6]: 6% | Population Tubulin-Different-Phenotype (%) [6]: 8% | Total Cell Count [6]: 82 | Population Apoptotic (%) [7]: 62% | Population Fragmented Nuclei (%) [7]: 15% | Population Healthy Nuclei (%) [7]: 65% | Population Hoechst High Intensity Objects (%) [7]: 7% | Population Membrane Permeable-Phenotype (%) [7]: 0% | Population Mitochondria Different-Phenotype (%) [7]: 71% | Population Mitotic Cells (%) [7]: 37% | Population Normal (%) [7]: 92% | Population Tubulin-Different-Phenotype (%) [7]: 30% | Total Cell Count [7]: 196 | Population Apoptotic (%) [8]: 80% | Population Fragmented Nuclei (%) [8]: 16% | Population Healthy Nuclei (%) [8]: 64% | Population Hoechst High Intensity Objects (%) [8]: 3% | Population Membrane Permeable-Phenotype (%) [8]: 6% | Population Mitochondria Different-Phenotype (%) [8]: 78% | Population Mitotic Cells (%) [8]: 20% | Population Normal (%) [8]: 96% | Population Pyknosed Nuclei (%) [8]: 19% | Population Tubulin-Different-Phenotype (%) [8]: 25% | Total Cell Count [8]: 107 | Population Apoptotic (%) [9]: 33% | Population Fragmented Nuclei (%) [9]: 6% | Population Healthy Nuclei (%) [9]: 87% | Population Hoechst High Intensity Objects (%) [9]: 1% | Population Membrane Permeable-Phenotype (%) [9]: 2% | Population Mitochondria Different-Phenotype (%) [9]: 6% | Population Mitotic Cells (%) [9]: 66% | Population Normal (%) [9]: 98% | Population Pyknosed Nuclei (%) [9]: 6% | Population Tubulin-Different-Phenotype (%) [9]: 5% | Total Cell Count [9]: 477 | Population Apoptotic (%) [10]: 0% | Population Fragmented Nuclei (%) [10]: 1% | Population Healthy Nuclei (%) [10]: 97% | Population Hoechst High Intensity Objects (%) [10]: 2% | Population Membrane Permeable-Phenotype (%) [10]: 5% | Population Mitochondria Different-Phenotype (%) [10]: 16% | Population Mitotic Cells (%) [10]: 100% | Population Normal (%) [10]: 97% | Population Pyknosed Nuclei (%) [10]: 0% | Population Tubulin-Different-Phenotype (%) [10]: 7% | Total Cell Count [10]: 119 | Population Apoptotic (%) [11]: 64% | Population Fragmented Nuclei (%) [11]: 20% | Population Healthy Nuclei (%) [11]: 63% | Population Hoechst High Intensity Objects (%) [11]: 5% | Population Membrane Permeable-Phenotype (%) [11]: 1% | Population Mitochondria Different-Phenotype (%) [11]: 44% | Population Mitotic Cells (%) [11]: 35% | Population Normal (%) [11]: 94% | Population Pyknosed Nuclei (%) [11]: 15% | Population Tubulin-Different-Phenotype (%) [11]: 17% | Total Cell Count [11]: 249 | Population Apoptotic (%) [12]: 77% | Population Fragmented Nuclei (%) [12]: 16% | Population Healthy Nuclei (%) [12]: 75% | Population Hoechst High Intensity Objects (%) [12]: 6% | Population Membrane Permeable-Phenotype (%) [12]: 18% | Population Mitochondria Different-Phenotype (%) [12]: 56% | Population Mitotic Cells (%) [12]: 22% | Population Normal (%) [12]: 93% | Population Pyknosed Nuclei (%) [12]: 7% | Population Tubulin-Different-Phenotype (%) [12]: 27% | Total Cell Count [12]: 127

Cn1nc(C(=O)NCc2ccc(C(=O)O)cc2)cc1-c1ccc2[nH]ccc2c1 [BI 4395]
Population Apoptotic (%) [3]: 42% | Population Fragmented Nuclei (%) [3]: 4% | Population Healthy Nuclei (%) [3]: 87% and 92% | Population Hoechst High Intensity Objects (%) [3]: 2% and 3% | Population Membrane Permeable-Phenotype (%) [3]: 9% and 4% | Population Mitochondria Different-Phenotype (%) [3]: 17% | Population Mitotic Cells (%) [3]: 57% | Population Normal (%) [3]: 97% and 96% | Population Pyknosed Nuclei (%) [3]: 8% | Population Tubulin-Different-Phenotype (%) [3]: 21% and 16% | Total Cell Count [3]: 177 and 225 | Population Fragmented Nuclei (%) [4]: 9% and 7% | Population Healthy Nuclei (%) [4]: 89% | Population Hoechst High Intensity Objects (%) [4]: 11% | Population Membrane Permeable-Phenotype (%) [4]: 8% | Population Mitochondria Different-Phenotype (%) [4]: 35% and 23% | Population Mitotic Cells (%) [4]: 50% and 100% | Population Normal (%) [4]: 88% | Population Pyknosed Nuclei (%) [4]: 2% and 3% | Population Tubulin-Different-Phenotype (%) [4]: 30% | Total Cell Count [4]: 84 and 159 | Population Apoptotic (%) [7]: 18% and 33% | Population Fragmented Nuclei (%) [7]: 4% and 1% | Population Healthy Nuclei (%) [7]: 95% | Population Hoechst High Intensity Objects (%) [7]: 1% | Population Membrane Permeable-Phenotype (%) [7]: 6% | Population Mitochondria Different-Phenotype (%) [7]: 18% and 24% | Population Mitotic Cells (%) [7]: 81% and 66% | Population Normal (%) [7]: 98% | Population Pyknosed Nuclei (%) [7]: 6% and 2% | Population Tubulin-Different-Phenotype (%) [7]: 20% | Total Cell Count [7]: 253 and 307 | Population Apoptotic (%) [8]: 40% and 60% | Population Fragmented Nuclei (%) [8]: 7% and 5% | Population Healthy Nuclei (%) [8]: 87% and 89% | Population Hoechst High Intensity Objects (%) [8]: 7% and 6% | Population Membrane Permeable-Phenotype (%) [8]: 9% and 8% | Population Mitochondria Different-Phenotype (%) [8]: 15% and 40% | Population Mitotic Cells (%) [8]: 60% and 40% | Population Normal (%) [8]: 92% and 93% | Population Pyknosed Nuclei (%) [8]: 5% | Population Tubulin-Different-Phenotype (%) [8]: 34% and 29% | Total Cell Count [8]: 199 and 102
